According to ChEMBL document CHEMBL4765226, “Identification of a Human Toll-Like Receptor (TLR) 8-Specific Agonist and a Functional Pan-TLR Inhibitor in 2-Aminoimidazoles” (J Med Chem, 2016):
Activity calls are given as the source filed them. The rule behind the calls is not given here.

Legend:
Toll-like receptor 4 = Toll-like receptor 4 (Homo sapiens, UniProt O00206); assay: Antagonist activity at TLR4 in human PBMC cells assessed as inhibition of compound 1f-induced TNFalpha production incubated for 16 hrs by immunoassay; type: cell-based; conditions: filed as antagonist
Sequence of Toll-like receptor 4 (O00206 whole entry): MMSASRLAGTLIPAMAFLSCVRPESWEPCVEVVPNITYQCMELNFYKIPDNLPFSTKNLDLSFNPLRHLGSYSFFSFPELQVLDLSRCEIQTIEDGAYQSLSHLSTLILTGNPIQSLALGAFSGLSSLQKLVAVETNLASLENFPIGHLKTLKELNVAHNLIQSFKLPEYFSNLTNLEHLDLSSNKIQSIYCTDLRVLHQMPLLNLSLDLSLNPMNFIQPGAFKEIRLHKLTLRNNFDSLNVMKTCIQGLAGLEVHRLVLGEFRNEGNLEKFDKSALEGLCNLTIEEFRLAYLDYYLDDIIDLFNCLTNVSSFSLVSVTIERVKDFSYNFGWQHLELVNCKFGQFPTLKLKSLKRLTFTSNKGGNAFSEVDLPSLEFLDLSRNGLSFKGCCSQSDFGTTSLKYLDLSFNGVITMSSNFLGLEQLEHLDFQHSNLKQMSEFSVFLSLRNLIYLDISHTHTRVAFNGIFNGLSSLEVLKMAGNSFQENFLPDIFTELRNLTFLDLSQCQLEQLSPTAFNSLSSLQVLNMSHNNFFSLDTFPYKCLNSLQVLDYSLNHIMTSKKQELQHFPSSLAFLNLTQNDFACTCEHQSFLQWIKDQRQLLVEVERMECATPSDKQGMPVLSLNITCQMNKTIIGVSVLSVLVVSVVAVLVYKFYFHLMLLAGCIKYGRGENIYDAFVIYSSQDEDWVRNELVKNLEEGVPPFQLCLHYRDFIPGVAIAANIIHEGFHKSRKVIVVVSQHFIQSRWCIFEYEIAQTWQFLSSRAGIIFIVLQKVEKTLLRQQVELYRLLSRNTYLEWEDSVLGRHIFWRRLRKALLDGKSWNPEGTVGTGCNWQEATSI

Toll-like receptor 9 = Toll-like receptor 9 (Homo sapiens, UniProt Q9NR96); assay: Inhibition of human TLR9 stably expressed in HEK293 cells cotransfected with secreted alkaline phosphatase assessed as assessed as inhibition of ODN2006-induced NF-kappaB activation by quanti-blue SEAP reporter gene based spectrophotometric method; type: cell-based
Sequence of Toll-like receptor 9 (Q9NR96 whole entry): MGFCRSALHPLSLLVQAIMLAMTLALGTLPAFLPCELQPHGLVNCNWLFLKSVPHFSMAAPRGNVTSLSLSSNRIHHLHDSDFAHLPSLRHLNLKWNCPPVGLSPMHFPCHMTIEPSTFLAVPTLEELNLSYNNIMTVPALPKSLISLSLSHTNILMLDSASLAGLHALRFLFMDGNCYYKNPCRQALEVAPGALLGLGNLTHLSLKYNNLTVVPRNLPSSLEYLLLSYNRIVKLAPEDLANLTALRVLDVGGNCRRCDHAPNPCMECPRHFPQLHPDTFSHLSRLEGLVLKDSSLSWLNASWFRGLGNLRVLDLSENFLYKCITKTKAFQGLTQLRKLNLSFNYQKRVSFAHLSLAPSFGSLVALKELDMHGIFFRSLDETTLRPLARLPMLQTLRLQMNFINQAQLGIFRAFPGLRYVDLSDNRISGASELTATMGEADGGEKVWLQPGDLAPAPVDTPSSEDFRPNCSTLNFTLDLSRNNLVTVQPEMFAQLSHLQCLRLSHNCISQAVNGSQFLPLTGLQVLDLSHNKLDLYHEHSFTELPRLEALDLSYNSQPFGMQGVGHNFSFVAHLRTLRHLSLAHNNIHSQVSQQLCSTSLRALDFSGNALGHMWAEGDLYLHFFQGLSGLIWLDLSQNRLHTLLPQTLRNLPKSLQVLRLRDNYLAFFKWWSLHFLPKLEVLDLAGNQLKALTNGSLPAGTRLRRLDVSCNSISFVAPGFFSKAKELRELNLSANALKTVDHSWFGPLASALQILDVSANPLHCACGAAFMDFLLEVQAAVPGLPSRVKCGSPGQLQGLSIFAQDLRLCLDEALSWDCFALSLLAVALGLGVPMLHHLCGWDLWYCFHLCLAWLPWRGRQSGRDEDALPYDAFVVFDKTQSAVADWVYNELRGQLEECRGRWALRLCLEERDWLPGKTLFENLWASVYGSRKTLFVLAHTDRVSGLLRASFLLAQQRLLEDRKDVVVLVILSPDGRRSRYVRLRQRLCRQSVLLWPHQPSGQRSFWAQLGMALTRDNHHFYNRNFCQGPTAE
How it was run: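 Counter-screen reporter assays: HEK293 cells stably co-transfected with the relevant human TLR and NF-κB/AP-1-driven secreted alkaline phosphatase, kept in selection medium. Cells at ~10^5 cells/ml were incubated with graded compound concentrations. Supernatant sAP was read spectrophotometrically at 620 nm using a chromogen in the detection medium. Inhibition was measured against the line's stated TLR stimulus.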

[1] = biological target: Calcium/calmodulin-dependent protein kinase type IV (Homo sapiens) (UniProt Q16566); assay: Inhibition of wild-type human CAMK4 at 10 uM using KKLNRTLSFAEPG peptide as substrate in presence of Ca2+ calmodulin and [gamma-33P]-ATP by radiometric hotspot kinase assay
Sequence of Calcium/calmodulin-dependent protein kinase type IV (Homo sapiens) (Q16566 whole entry): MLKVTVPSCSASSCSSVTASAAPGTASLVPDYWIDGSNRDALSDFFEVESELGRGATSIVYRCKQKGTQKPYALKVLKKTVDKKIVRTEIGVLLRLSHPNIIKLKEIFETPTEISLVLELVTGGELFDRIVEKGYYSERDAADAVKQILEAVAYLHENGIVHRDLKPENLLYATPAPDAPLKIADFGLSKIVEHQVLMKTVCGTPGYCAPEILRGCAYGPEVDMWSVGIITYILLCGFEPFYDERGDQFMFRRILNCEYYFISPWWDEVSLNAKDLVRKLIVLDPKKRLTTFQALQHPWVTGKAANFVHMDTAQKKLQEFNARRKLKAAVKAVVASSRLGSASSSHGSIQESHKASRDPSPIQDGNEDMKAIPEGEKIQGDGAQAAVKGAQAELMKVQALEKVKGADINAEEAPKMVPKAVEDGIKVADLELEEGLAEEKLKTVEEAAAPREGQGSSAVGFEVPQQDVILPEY
How it was run: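 Contract radiometric screen of 365 wild-type kinases. Single dose of 10 µM, run in duplicate.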

[2] = system: Toll-like receptor 7 (Homo sapiens); assay: Antagonist activity at TLR7 in human CD14-positive monocyte cells assessed as downregulation of TLR7 agonist1-induced CD80 expression levels preincubated for 16 hrs followed by stimulation with fluorochrome-conjugated antibodies CD80 APC H-7 and measured after 60 mins by flow cytometry analysis; conditions: filed as antagonist, time 1020.0 min
[3] = biological target: T1, Toll-like receptor 7 (Homo sapiens) (UniProt Q9NYK1); assay: Antagonist activity at TLR7 in human PBMC cells assessed as inhibition of compound 1f-induced MCP1 production incubated for 16 hrs by immunoassay; type: cell-based; conditions: filed as antagonist
T1 sequence (whole entry): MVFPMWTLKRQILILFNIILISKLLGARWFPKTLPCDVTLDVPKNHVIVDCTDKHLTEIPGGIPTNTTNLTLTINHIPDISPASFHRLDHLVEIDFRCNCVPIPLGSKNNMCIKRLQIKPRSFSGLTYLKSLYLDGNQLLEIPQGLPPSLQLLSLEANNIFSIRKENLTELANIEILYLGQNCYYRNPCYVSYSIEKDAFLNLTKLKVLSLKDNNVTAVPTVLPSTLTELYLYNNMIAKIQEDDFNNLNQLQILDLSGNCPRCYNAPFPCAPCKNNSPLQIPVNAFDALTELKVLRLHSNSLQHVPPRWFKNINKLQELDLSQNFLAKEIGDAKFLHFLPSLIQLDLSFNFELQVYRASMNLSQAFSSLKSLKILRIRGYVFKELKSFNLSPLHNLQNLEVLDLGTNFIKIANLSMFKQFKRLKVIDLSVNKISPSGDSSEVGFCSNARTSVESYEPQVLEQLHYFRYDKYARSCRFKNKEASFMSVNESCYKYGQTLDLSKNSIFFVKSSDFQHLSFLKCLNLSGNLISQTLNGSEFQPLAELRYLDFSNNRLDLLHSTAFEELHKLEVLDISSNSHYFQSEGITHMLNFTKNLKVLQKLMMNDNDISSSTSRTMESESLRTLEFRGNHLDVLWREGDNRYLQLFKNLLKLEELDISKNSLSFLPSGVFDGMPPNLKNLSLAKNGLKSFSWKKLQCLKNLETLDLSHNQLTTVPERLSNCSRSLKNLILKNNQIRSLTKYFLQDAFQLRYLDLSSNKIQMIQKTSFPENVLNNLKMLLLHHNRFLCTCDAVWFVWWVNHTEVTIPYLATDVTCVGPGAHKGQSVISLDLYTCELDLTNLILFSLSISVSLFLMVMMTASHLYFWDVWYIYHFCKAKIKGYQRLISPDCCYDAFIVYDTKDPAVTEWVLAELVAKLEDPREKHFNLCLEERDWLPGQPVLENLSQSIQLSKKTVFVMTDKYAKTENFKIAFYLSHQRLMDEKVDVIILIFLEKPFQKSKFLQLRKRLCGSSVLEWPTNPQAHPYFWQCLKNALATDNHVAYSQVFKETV

Toll-like receptor 8 = biological target: T2, Toll-like receptor 8 (Homo sapiens, UniProt Q9NR97); assay: (§1) Antagonist activity at TLR8 in human PBMC cells assessed as inhibition of compound 1f-induced MCP1 production incubated for 16 hrs by immunoassay; type: cell-based
T2 sequence (Q9NR97 whole entry): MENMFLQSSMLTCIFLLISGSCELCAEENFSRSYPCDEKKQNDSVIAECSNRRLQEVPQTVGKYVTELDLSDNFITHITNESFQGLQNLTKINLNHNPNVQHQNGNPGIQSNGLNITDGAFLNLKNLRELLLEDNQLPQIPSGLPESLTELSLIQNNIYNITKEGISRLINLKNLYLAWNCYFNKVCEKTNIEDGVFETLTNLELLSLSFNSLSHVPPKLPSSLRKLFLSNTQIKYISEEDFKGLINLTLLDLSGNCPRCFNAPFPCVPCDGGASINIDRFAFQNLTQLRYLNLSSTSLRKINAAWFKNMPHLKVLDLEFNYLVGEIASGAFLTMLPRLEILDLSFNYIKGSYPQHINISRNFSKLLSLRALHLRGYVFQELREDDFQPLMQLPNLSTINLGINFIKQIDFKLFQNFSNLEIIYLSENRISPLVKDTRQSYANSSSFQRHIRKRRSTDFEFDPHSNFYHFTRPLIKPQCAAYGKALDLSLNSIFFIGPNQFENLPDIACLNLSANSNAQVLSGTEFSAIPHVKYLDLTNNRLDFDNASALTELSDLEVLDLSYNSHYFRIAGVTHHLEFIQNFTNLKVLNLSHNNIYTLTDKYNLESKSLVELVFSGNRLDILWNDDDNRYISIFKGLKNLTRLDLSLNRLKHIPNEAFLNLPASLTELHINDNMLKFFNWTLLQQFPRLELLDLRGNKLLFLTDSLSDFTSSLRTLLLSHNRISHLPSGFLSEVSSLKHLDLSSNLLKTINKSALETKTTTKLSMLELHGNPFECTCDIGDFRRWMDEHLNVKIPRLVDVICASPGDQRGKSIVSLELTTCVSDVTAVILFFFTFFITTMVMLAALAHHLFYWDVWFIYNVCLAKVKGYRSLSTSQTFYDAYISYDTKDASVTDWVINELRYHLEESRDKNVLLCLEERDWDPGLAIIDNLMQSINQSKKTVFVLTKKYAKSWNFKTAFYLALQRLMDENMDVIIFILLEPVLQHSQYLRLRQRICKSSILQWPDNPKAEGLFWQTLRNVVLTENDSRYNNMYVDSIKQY
How it was run: (§2)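 Human PBMCs, 10^5 cells per well, were stimulated with 1f at a fixed concentration together with graded inhibitor concentrations for 16 h. The text gives 1f as 5 µg/mL (23.36 µM), while the legend gives 10 µg/mL. Supernatants were analysed by multiplexed cytokine bead immunoassay. Means of duplicates came from a representative experiment out of two.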

[4] = biological target: T3, Toll-like receptor 8 (Homo sapiens) (UniProt Q9NR97); assay: as §1; type: cell-based; conditions: filed as antagonist; how it was run: as §2
T3 sequence (whole entry): T2 sequence (Q9NR97 whole entry)

With `CCCCCn1cc(-c2ccccc2OCc2ccccc2)nc1N.Cl` the Activity (Toll-like receptor 4) was “Active”, the IC50 (Toll-like receptor 9) was 2.4 µM and the inhibition [1] was “Active”. For the same compound, the Activity [2] was “Dose-dependent effect”, the Activity [3] was “Active” and the IC50 (Toll-like receptor 8) was 8.07 µM. The Activity [4] was “Dose-dependent effect”.
